Values after ≈ are worked out from the molar mass of the structure shown. Active and inactive are the calls of the source. The rule behind the calls is not given here.
Legend:
A549 [1] = experiment: Cytotoxicity against human A549 cells assessed as cell viability at 1 uM after 48 hrs by MTT assay; assay type: functional; details: A549, 48 h, read-out: Activity
Method in brief: (§1)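 Cells were seeded at 3.10³–5.10³ per well in RPMI 1640 with 10% FBS, 4 mM L-glutamine and penicillin/streptomycin, then held 24 h at 37 °C under 5% CO₂. Ligands (DMSO, final 0.5% v/v) were added at 0.1–100 for 24 or 48 h. MTT was added for 4 h and dissolved in 50% DMF/5% SDS. A570 was read, and cytotoxicity was calculated as 100×(OD treated/OD untreated).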

Rhodotorula mucilaginosa [2] = experiment: Antifungal activity against Rhodotorula rubra DSM 70403 after 72 hrs by agar disk diffusion assay; assay type: functional
Method in brief: (§2)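 Sterile 6 mm paper discs were loaded with ligand solution freshly prepared in DMSO and placed on inoculated agar. The inoculum came from broth cultures: bacteria in Nutrient Broth at 30 °C for 24 h, yeasts in Malt Extract Broth for 48 h. Plates were incubated at 35 °C for 24 h (bacteria) or 25 °C for 72 h (yeasts). A DMSO solvent control and a reference antibiotic disc were included on each plate.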

Debaryomyces hansenii [3] = experiment: Antifungal activity against Debaryomyces hansenii DSM 70238 after 72 hrs by agar disk diffusion assay; assay type: functional; method in brief: as §2
Micrococcus luteus [4] = experiment: Antibacterial activity against Micrococcus luteus La 2971 after 24 hrs by broth micro dilution method; assay type: functional; details: La 2971, 24 h
Micrococcus luteus [5] = experiment: Antibacterial activity against Micrococcus luteus La 2971 after 24 hrs by agar disk diffusion assay; assay type: functional
Method in brief: (§3)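 Disk diffusion with sterile 6 mm discs loaded with DMSO solutions of the test agents and placed on inoculated agar. Bacteria were pre-grown in Nutrient Broth at 30 °C for 24 h, and plates were incubated at 35 °C for 24 h. Each plate carried a reference antibiotic disc matched to the organism, and a DMSO-only solvent control was run.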

Calf thymus DNA = experiment: Binding affinity to calf thymus DNA assessed as change in electromagnetic spectrum at 500 uM by UV-vis spectroscopy; assay type: nucleic-acid assay; details: Bos taurus
Method in brief: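 CT-DNA was prepared in ddH₂O and judged protein-free by an A260/A280 ratio of 1.8:1. UV–visible absorption spectra of the DNA solution were recorded without ligand and with increasing ligand amounts.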

Staphylococcus aureus [6] = experiment: Antibacterial activity against Staphylococcus aureus ATCC 6538 after 24 hrs by broth micro dilution method; assay type: functional; details: ATCC 6538, 24 h
[7] = system: Hanseniaspora guilliermondii; experiment: Antifungal activity against Hanseniaspora guilliermondii DSM 3432 after 72 hrs by agar disk diffusion assay; assay type: functional; method in brief: as §2
A549 [8] = experiment: Cytotoxicity against human A549 cells assessed as cell viability at 100 uM after 24 hrs by MTT assay; assay type: functional; details: A549, 24 h, read-out: Activity; method in brief: as §1
A549 [9] = experiment: Induction of apoptosis in human A549 cells assessed as DNA fragmentation at 100 uM after 24 hrs by DNA fragmentation assay; assay type: functional, cell-based
Method in brief: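 10 × 10⁴ cells were seeded in 6-well plates and treated with ligand for 24 h. Cells were then collected and washed in PBS, and DNA was extracted with a kit. Extracts were run on 1.5% agarose alongside a 100 bp marker, an untreated control and DMSO-treated controls, and ladders were visualized under UV.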

[10] = Cytotoxicity against human 23132/87 cells assessed as cell viability at 10 uM after 24 hrs by MTT assay; assay type: functional; details: 23132-87, 24 h, read-out: Activity; method in brief: as §1
A549 [11] = experiment: Cytotoxicity against human A549 cells assessed as cell viability at 100 uM after 48 hrs by MTT assay; assay type: functional; details: A549, 48 h, read-out: Activity; method in brief: as §1
A549 [12] = experiment: Cytotoxicity against human A549 cells assessed as cell viability at 0.1 uM after 24 hrs by MTT assay; assay type: functional; details: A549, 24 h, read-out: Activity; method in brief: as §1
Candida albicans [13] = experiment: Antifungal activity against Candida albicans ATCC 10231 after 72 hrs by agar disk diffusion assay; assay type: functional; method in brief: as §2
Debaryomyces hansenii [14] = experiment: Antifungal activity against Debaryomyces hansenii DSM 70238 after 24 hrs by broth micro dilution method; assay type: functional; details: DSM 70238, 24 h
Method in brief: (§4)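 Broth microdilution was run in cation-adjusted Mueller Hinton Broth. Compounds were dissolved in DMSO at 2 mg mL^-1 and serially diluted two-fold. Yeast precultures were grown in Malt Extract Broth for 48 h. The final inoculum was about 10⁶ cfu mL^-1, and plates were incubated at 37 °C for 24 h. The MIC was read from this series.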

[15] = Cytotoxicity against human 23132/87 cells assessed as cell viability at 100 uM after 48 hrs by MTT assay; assay type: functional; details: 23132-87, 48 h, read-out: Activity; method in brief: as §1
Escherichia coli = experiment: Antibacterial activity against Escherichia coli ATCC 11230 after 24 hrs by agar disk diffusion assay; assay type: functional; method in brief: as §3
Candida albicans [16] = experiment: Antifungal activity against Candida albicans ATCC 10231 after 24 hrs by broth micro dilution method; assay type: functional; details: ATCC 10231, 24 h; method in brief: as §4
A549 [17] = experiment: Cytotoxicity against human A549 cells assessed as cell viability at 10 uM after 24 hrs by MTT assay; assay type: functional; details: A549, 24 h, read-out: Activity; method in brief: as §1
[18] = system: Mycolicibacterium smegmatis; experiment: Antibacterial activity against Mycobacterium smegmatis CCM 2067 after 24 hrs by agar disk diffusion assay; assay type: functional; method in brief: as §3
Rhodotorula mucilaginosa [19] = experiment: Antifungal activity against Rhodotorula rubra DSM 70403 after 24 hrs by broth micro dilution method; assay type: functional; details: DSM 70403, 24 h; method in brief: as §4
[20] = system: Hanseniaspora guilliermondii; experiment: Antifungal activity against Hanseniaspora guilliermondii DSM 3432 after 24 hrs by broth micro dilution method; assay type: functional; details: DSM 3432, 24 h; method in brief: as §4
[21] = Cytotoxicity against human 23132/87 cells assessed as cell viability at 0.1 uM after 24 hrs by MTT assay; assay type: functional; details: 23132-87, 24 h, read-out: Activity; method in brief: as §1
A549 [22] = experiment: Cytotoxicity against human A549 cells assessed as cell viability at 1 uM after 24 hrs by MTT assay; assay type: functional; details: A549, 24 h, read-out: Activity; method in brief: as §1
Klebsiella pneumoniae = experiment: Antibacterial activity against Klebsiella pneumoniae UC57 after 24 hrs by agar disk diffusion assay; assay type: functional; method in brief: as §3
Staphylococcus aureus [23] = experiment: Antibacterial activity against Staphylococcus aureus ATCC 6538 after 24 hrs by agar disk diffusion assay; assay type: functional; method in brief: as §3
[24] = system: Mycolicibacterium smegmatis; experiment: Antibacterial activity against Mycobacterium smegmatis CCM 2067 after 24 hrs by broth micro dilution method; assay type: functional; details: CCM 2067, 24 h
A549 [25] = experiment: Induction of apoptosis in human A549 cells assessed as change in nuclear appearance at 100 uM after 24 hrs by hoechst nuclear staining; assay type: functional, cell-based
Method in brief: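 Cells grown in 6-well plates were treated for 24 h, washed three times in PBS and fixed in ice-cold methanol for 10 min. They were stained with Hoechst 33258 for 5 min, destained in double-distilled water for 5 min and examined by fluorescence microscopy. Untreated and DMSO-treated cells served as controls.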

A549 [26] = experiment: Cytotoxicity against human A549 cells assessed as cell viability at 0.1 uM after 48 hrs by MTT assay; assay type: functional; details: A549, 48 h, read-out: Activity; method in brief: as §1
Listeria monocytogenes [27] = experiment: Antibacterial activity against Listeria monocytogenes ATCC 15313 after 24 hrs by agar disk diffusion assay; assay type: functional; method in brief: as §3
[28] = Cytotoxicity against human 23132/87 cells assessed as cell viability at 1 uM after 48 hrs by MTT assay; assay type: functional; details: 23132-87, 48 h, read-out: Activity; method in brief: as §1
Listeria monocytogenes [29] = experiment: Antibacterial activity against Listeria monocytogenes ATCC 15313 after 24 hrs by broth micro dilution method; assay type: functional; details: ATCC 15313, 24 h
[30] = Cytotoxicity against human 23132/87 cells assessed as cell viability at 0.1 uM after 48 hrs by MTT assay; assay type: functional; details: 23132-87, 48 h, read-out: Activity; method in brief: as §1
Kluyveromyces marxianus = experiment: Antifungal activity against Kluyveromyces fragilis NRRL 2415 after 24 hrs by broth micro dilution method; assay type: functional; details: NRRL 2415, 24 h; method in brief: as §4

MIC (Micrococcus luteus [4]) [µg/mL]	Activity (Calf thymus DNA)	MIC (Staphylococcus aureus [6]) [µg/mL]	MIC (Debaryomyces hansenii [14]) [µg/mL]	MIC (Candida albicans [16]) [µg/mL]	SMILES	viability at 1 µM (A549 [1]) [%]	inhibition zone (IZ) (Rhodotorula mucilaginosa [2]) [mm]	inhibition zone (IZ) (Debaryomyces hansenii [3]) [mm]	inhibition zone (IZ) (Micrococcus luteus [5]) [mm]	inhibition zone (IZ) [7] [mm]	viability at 100 µM (A549 [8]) [%]	Activity (A549 [9])	viability at 10 µM [10] [%]	viability at 100 µM (A549 [11]) [%]	viability at 0.1 µM (A549 [12]) [%]	inhibition zone (IZ) (Candida albicans [13]) [mm]	viability at 100 µM [15] [%]	inhibition zone (IZ) (Escherichia coli) [mm]	viability at 10 µM (A549 [17]) [%]	inhibition zone (IZ) [18] [mm]	also measured
3.12 (≈ 4.69 µM)	inactive	12.5 (≈ 18.7 µM)	1.56 (≈ 2.34 µM)	3.12 (≈ 4.69 µM)	O=C1CSSCC(=O)Nc2nc(nc(-c3ccccc3)n2)NC(=O)CSSCC(=O)Nc2nc(nc(-c3ccccc3)n2)N1	> 86	18	21	18	20	> 86	inactive	> 86	> 86	> 86	19	> 86	10	> 86	10	MIC (Rhodotorula mucilaginosa [19]): 3.12 µg/mL (≈ 4.69 µM); MIC [20]: 1.56 µg/mL (≈ 2.34 µM); viability at 0.1 µM [21]: > 86%; viability at 1 µM (A549 [22]): > 86%; inhibition zone (IZ) (Klebsiella pneumoniae): 15 mm; inhibition zone (IZ) (Staphylococcus aureus [23]): 14 mm; MIC [24]: 25 µg/mL (≈ 37.5 µM); Activity (A549 [25]): inactive; viability at 0.1 µM (A549 [26]): > 86%; inhibition zone (IZ) (Listeria monocytogenes [27]): 10 mm; viability at 1 µM [28]: > 86%; MIC (Listeria monocytogenes [29]): 25 µg/mL (≈ 37.5 µM); viability at 0.1 µM [30]: > 86%; MIC (Kluyveromyces marxianus): 1.56 µg/mL (≈ 2.34 µM)
6.25 (≈ 8.65 µM)	inactive	12.5 (≈ 17.3 µM)	1.56 (≈ 2.16 µM)	3.12 (≈ 4.32 µM)	O=C1CCSSCCC(=O)Nc2nc(nc(-c3ccccc3)n2)NC(=O)CCSSCCC(=O)Nc2nc(nc(-c3ccccc3)n2)N1	> 86	21	22	17	22	> 86	inactive	> 86	> 86	> 86	19	> 86	10	> 86	11	MIC (Rhodotorula mucilaginosa [19]): 3.12 µg/mL (≈ 4.32 µM); MIC [20]: 1.56 µg/mL (≈ 2.16 µM); viability at 0.1 µM [21]: > 86%; viability at 1 µM (A549 [22]): > 86%; inhibition zone (IZ) (Klebsiella pneumoniae): 16 mm; inhibition zone (IZ) (Staphylococcus aureus [23]): 12 mm; MIC [24]: 25 µg/mL (≈ 34.6 µM); Activity (A549 [25]): inactive; viability at 0.1 µM (A549 [26]): > 86%; inhibition zone (IZ) (Listeria monocytogenes [27]): 10 mm; viability at 1 µM [28]: > 86%; MIC (Listeria monocytogenes [29]): 25 µg/mL (≈ 34.6 µM); viability at 0.1 µM [30]: > 86%; MIC (Kluyveromyces marxianus): 1.56 µg/mL (≈ 2.16 µM)
